Test results reported in publication PMC3172161 (ACS chemical neuroscience, 2011).
Like-named read-outs stand apart in the source and are kept apart here. Each block holds one compound with its values, some of them ahead of it.

Columns and labels:
rat mGlu5 [1] = target: T1, rat mGlu5 (Rattus norvegicus, UniProt P31424); assay: Calcium mobilization assay; type: cell-based; conditions: for % Glu Max: amplitude of response in the presence of 30 μM test compound as a percentage of maximal response (100 μM glutamate)
T1 sequence (P31424 21-1203): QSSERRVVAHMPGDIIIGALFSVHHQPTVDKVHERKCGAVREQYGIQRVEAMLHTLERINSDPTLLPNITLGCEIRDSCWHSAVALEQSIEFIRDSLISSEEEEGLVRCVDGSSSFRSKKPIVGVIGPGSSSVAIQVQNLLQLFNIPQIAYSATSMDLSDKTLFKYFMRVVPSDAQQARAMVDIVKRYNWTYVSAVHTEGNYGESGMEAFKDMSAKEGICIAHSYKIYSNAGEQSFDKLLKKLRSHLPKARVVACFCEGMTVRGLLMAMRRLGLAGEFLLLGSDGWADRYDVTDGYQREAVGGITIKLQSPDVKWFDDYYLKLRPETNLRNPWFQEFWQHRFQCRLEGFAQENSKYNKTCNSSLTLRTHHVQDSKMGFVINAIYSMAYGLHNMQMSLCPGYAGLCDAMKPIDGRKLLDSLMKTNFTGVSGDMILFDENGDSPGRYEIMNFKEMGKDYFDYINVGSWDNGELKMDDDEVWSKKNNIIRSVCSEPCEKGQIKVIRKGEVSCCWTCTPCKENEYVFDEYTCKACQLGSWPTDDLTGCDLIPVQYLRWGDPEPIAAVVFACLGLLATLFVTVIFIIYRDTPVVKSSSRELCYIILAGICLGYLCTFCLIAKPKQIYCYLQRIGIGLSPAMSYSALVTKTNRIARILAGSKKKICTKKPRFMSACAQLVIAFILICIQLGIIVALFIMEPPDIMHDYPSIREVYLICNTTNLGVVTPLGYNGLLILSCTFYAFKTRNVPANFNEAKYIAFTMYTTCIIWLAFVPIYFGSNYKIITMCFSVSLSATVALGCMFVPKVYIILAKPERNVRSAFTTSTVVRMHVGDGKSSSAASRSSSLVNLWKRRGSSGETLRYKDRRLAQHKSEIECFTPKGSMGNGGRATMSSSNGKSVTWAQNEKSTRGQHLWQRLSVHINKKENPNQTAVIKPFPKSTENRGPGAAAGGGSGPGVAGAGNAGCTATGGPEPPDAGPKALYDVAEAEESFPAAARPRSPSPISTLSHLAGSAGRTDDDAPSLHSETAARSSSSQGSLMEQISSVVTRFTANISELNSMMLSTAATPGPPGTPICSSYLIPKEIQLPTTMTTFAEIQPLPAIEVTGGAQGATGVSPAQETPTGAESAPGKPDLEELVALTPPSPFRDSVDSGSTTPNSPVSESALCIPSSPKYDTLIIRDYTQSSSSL
Method in brief: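 HEK293A cells stably expressing rat mGlu5 were plated at 20K/well and grown overnight at 37 °C in 6% CO2. They were loaded with 2 μM Fluo-4 AM at 37 °C in HBSS with 20 mM HEPES and 2.5 mM probenecid. Compound (10-point 1:3 series, 30 μM–1 nM final) was added 140 s before EC20 glutamate, then EC80 glutamate 74 s later. Ca2+ fluorescence read at 1 Hz; IC50 from four-parameter logistic fit.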

[2] = Stability in liver microsomes; type: in vitro ADME; conditions: human liver microsomes; 1 μM, 15 min, 37 °C, NADPH
Method in brief: (§1)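 Test compound at 1 μM was incubated 15 min at 37 °C with shaking, with human or mouse liver microsomes, phosphate buffer and NADPH. Samples were analysed by UPLC-ESI-MS/MS on a C18 column with a formic acid/acetonitrile gradient. % parent remaining was calculated against similarly prepared un-incubated controls.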

C57Bl/6J mice [3] = assay: Operant sensation seeking; type: in vivo, mouse; conditions: 10 min prior to sessions
Method in brief: (§2)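 Male C57Bl/6J mice (3–5 weeks) responded for varied visual and auditory stimuli: 10–14 daily 1 h FR-1 sessions, then 2 h progressive-ratio sessions. Test compound (0, 3, 10, 30 mg/kg in 10% Tween-80) or reference NAM (0, 1.5, 5, 15 mg/kg in saline; 12 FR sessions) given ip, 20 ml/kg, 10 min pre-session. Latin square, doses 48 h apart. Reinforcers earned analysed by repeated-measures ANOVA/Dunnett.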

mGlu4 = mGlu4 (Homo sapiens, UniProt Q14833); assay: Cell based functional selectivity assay
[4] = Stability in liver microsomes; type: in vitro ADME; conditions: mouse liver microsomes; 1 μM, 15 min, 37 °C, NADPH
Method in brief: as §1

mGlu7 = mGlu7 (Homo sapiens, UniProt Q14831); assay: Cell based functional selectivity assay
[5] = target: mGlu5 in rat cortical astrocytes (Rattus norvegicus, UniProt P31424); assay: Rat cortical astrocytes assay; type: cell-based; conditions: fixed concentration 10 μM, increasing concentrations of glutamate
mGlu5 in rat cortical astrocytes, sequence (P31424 21-1203): as above

C57Bl/6J mice [6] = assay: Food reinforcer self-administration, progressive ratio responding; type: in vivo, mouse; conditions: 3, 10, 30 mg/kg i.p., 10 min prior to sessions
Method in brief: as §2, with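 “~40 μl of 10% vanilla Ensure:” for “varied visual and auditory stimuli:”, “saline)” for “saline; 12 FR sessions)”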

mGlu3 = mGlu3 (Homo sapiens, UniProt Q14832); assay: Cell based functional selectivity assay
mGlu3, sequence (Q14832 23-879): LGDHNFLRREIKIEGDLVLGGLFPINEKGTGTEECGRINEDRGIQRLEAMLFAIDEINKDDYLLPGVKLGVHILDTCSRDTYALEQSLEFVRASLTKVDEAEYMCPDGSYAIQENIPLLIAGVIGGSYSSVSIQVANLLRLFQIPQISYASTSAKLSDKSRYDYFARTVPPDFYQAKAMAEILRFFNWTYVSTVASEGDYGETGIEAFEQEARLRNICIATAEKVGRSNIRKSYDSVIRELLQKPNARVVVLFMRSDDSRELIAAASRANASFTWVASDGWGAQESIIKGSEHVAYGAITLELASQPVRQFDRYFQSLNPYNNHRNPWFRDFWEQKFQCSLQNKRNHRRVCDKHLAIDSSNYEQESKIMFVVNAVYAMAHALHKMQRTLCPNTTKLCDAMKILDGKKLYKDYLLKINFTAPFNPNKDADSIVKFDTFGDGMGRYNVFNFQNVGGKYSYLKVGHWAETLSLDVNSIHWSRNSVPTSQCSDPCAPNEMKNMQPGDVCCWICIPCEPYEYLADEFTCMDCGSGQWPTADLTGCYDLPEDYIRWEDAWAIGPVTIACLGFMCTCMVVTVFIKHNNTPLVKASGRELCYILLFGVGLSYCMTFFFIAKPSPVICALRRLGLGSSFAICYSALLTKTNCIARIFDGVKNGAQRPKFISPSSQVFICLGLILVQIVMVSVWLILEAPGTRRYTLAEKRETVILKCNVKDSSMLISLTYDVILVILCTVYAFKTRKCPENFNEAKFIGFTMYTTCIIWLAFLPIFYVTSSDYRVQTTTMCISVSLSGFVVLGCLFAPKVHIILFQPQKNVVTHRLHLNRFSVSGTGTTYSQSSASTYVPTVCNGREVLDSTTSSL

[7] = Brain homogenate binding assay; type: in vitro ADME; conditions: mouse
Method in brief: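 Fresh mouse brains (6–8) were homogenized 1:3 (w/w) in PBS on ice, spiked at 1000 ng/g and run in triplicate. Rapid equilibrium dialysis was against PBS for 4 h at 37 °C, 130 rpm. Matrix-balanced aliquots were extracted with acetonitrile/internal standard and analysed by LC/MS/MS. fu = buffer/homogenate peak-area ratio, corrected for homogenate dilution.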

male CD-1 mice = assay: Marble burying model of anxiety; type: in vivo, mouse; conditions: 15 minute pretreatment
Method in brief: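 Male CD-1 mice (30–35 g) were habituated 30 min to the test room. After 15 min pretreatment each was placed alone in a cage with 12 evenly spaced marbles on 2.5 cm bedding. Burying recorded over 30 min; counterbalanced design; Dunnett's test versus vehicle.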

mGlu8 = mGlu8 (Homo sapiens, UniProt O00222); assay: Cell based functional selectivity assay
mGlu8, sequence (O00222 34-908): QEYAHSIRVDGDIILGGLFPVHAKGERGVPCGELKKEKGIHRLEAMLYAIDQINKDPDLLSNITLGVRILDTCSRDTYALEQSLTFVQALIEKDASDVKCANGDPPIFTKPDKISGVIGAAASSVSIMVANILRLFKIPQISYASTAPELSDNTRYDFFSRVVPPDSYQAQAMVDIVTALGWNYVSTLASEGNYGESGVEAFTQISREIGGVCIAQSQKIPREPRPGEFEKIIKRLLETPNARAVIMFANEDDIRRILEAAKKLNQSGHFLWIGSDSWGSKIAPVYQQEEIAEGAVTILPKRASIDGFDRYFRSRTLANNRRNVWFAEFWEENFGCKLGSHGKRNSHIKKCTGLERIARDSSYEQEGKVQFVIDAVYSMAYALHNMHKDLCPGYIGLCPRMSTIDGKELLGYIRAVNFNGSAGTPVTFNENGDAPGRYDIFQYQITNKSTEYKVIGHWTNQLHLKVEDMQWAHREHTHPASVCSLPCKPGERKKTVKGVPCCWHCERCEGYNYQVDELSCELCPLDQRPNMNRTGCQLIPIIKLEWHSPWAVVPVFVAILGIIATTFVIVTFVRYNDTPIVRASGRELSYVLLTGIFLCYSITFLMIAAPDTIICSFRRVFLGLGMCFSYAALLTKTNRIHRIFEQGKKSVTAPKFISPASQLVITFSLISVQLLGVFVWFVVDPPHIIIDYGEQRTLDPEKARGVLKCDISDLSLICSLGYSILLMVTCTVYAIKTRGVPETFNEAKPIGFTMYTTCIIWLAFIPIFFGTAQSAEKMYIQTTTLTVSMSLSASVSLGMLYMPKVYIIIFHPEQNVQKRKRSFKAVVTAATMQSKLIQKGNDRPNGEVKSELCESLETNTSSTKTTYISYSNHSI

[8] = Plasma protein binding assay; type: in vitro ADME; conditions: human
[9] = Plasma protein binding assay; type: in vitro ADME; conditions: mouse
mGlu1 = mGlu1 (Homo sapiens, UniProt Q13255); assay: Cell based functional selectivity assay
mGlu1, sequence (Q13255 19-1194): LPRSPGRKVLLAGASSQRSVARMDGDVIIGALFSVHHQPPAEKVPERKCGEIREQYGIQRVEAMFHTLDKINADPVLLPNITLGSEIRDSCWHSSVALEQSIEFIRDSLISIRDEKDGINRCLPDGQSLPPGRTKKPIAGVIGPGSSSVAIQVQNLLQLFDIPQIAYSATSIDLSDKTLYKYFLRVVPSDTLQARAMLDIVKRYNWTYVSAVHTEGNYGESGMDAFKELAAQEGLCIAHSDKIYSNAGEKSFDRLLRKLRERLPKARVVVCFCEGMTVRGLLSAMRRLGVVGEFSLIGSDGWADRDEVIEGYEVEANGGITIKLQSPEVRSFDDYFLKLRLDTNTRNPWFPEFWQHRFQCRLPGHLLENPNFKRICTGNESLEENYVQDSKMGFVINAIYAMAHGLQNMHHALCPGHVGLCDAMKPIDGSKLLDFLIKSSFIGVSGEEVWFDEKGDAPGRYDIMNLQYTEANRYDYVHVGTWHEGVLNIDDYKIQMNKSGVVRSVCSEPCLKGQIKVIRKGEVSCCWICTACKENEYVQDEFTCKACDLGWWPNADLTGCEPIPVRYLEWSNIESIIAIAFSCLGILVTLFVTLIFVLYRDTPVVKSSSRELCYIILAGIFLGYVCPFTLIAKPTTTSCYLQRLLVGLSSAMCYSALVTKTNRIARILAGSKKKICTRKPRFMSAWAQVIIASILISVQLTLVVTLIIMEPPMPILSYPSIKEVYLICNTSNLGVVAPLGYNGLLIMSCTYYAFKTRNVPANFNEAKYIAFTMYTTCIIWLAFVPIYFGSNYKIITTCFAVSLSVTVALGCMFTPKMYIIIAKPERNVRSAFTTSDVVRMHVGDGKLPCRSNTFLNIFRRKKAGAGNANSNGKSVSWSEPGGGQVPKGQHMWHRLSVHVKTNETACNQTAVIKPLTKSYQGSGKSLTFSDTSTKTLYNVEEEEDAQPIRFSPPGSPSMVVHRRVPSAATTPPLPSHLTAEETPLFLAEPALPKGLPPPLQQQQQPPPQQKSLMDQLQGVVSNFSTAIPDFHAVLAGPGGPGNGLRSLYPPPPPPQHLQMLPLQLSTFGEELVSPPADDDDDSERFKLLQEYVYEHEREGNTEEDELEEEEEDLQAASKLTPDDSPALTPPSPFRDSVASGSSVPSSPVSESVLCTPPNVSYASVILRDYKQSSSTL

[10] = Mouse pharmacokinetic study, intraperitoneal dosing; type: in vivo
Method in brief: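 Male CD-1 mice (~30 g) received 10 mg/kg ip as a 0.5 mg/ml microsuspension in 10% Tween 80/water (20 ml/kg). Plasma (cardiac puncture, EDTA) and PBS-washed brains were collected at 15, 30, 60, 180 and 360 min, n=3 per time. Brains homogenized 1:5 (w/w) in PBS; samples precipitated with acetonitrile plus internal standard and run on HPLC/MS/MS. Dilution-corrected; noncompartmental analysis.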

mGlu2 = mGlu2 (Homo sapiens, UniProt Q14416); assay: Cell based functional selectivity assay
mGlu2, sequence (Q14416 19-872): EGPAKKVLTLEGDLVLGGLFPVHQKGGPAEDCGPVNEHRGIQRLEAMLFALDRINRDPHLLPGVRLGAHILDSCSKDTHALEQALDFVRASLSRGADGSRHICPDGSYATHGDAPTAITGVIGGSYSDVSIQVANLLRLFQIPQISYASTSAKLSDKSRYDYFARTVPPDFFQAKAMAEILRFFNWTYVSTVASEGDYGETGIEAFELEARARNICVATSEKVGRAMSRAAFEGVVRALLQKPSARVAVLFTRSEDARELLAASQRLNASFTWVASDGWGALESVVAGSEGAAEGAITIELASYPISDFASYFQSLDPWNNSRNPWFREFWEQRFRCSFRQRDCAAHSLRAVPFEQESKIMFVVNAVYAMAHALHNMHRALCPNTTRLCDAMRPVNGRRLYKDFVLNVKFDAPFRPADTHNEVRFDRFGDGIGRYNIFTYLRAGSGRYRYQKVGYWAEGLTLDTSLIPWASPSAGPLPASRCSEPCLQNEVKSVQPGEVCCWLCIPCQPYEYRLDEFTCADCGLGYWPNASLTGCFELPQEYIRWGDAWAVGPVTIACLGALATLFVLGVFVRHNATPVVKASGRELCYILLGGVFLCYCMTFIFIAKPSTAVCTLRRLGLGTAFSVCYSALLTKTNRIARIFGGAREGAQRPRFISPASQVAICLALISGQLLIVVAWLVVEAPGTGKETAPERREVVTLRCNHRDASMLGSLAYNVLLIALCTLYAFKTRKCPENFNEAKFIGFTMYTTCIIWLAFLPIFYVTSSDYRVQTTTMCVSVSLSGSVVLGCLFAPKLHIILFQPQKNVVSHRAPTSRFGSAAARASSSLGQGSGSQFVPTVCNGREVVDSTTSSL

rat mGlu5 [11] = target: T1, rat mGlu5; assay: Radioligand binding assay, [3H]methoxyPEPy competition
Method in brief: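 Competition binding used membranes from rat mGlu5 HEK293A cells (40 μg/well) in 50 mM Tris/0.9% NaCl, pH 7.4, with [3H]methoxyPEPy (2 nM final) and test compound. Incubation was 1 h at room temperature with shaking, then GF/B filtration, 3–4 buffer washes and scintillation counting. Non-specific binding defined with 5 μM MPEP; curves fitted by four-parameter logistic equation.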

[12] = male, CD-1, mouse, brain, ip, 10 mg/kg
[13] = mouse, 10 mg/kg intraperitoneal

- % Glu Max (rat mGlu5 [1]; average of n ≥ 3): 1.2 ± 0.3%
- IC50 (rat mGlu5 [1]; read-out: mGlu5 IC50, calcium mobilization, EC80 glutamate, HEK293A cells expressing rat mGlu5, average of n ≥ 3): 9.5 ± 1.6 nM
SMILES: Cc1ccc2ccc(-c3cc(F)cc(C#N)c3)cc2n1 [Compound 3, reference compound]

- % Parent Remaining [2]: 20%
- selectivity, activity against mGlu4 (mGlu4): inactive
- % Parent Remaining [4]: 18%
- selectivity, activity against mGlu7 (mGlu7): inactive
- blockade of the glutamate response [5]: near complete blockade
- selectivity, activity against mGlu3 (mGlu3): inactive
- IC50 (rat mGlu5 [1]): 61 ± 7 nM
- % Glu Max (rat mGlu5 [1]; average of n ≥ 3): 0.63 ± 0.12%
- fraction unbound at 4 h, 1000 ng/g [7]: 0.001
- selectivity, activity against mGlu8 (mGlu8): inactive
- fraction unbound at 4 h, 1000 ng/g [8]: 0.006
- fraction unbound at 4 h, 1000 ng/g [9]: 0.005
- selectivity, activity against mGlu1 (mGlu1): inactive
- Tmax [10, 12]: 15 min
- concentration at 30 min [10, 12]: 3.75 µM
- AUC(0-t) ([10]; male, CD-1, mouse, plasma, ip, 10 mg/kg): 801 ng·h/mL
- AUC0-6h in brain [10, 13]: 1530 ng·h/g
- brain exposure until the one hour time point [10, 13]: above 500 ng/g
- exposure in brain relative to plasma ([10]; mouse, 10 mg/kg intraperitoneal, AUC0-6h): nearly two fold higher
- brain exposure expected at 30 mg/kg ([10]; mouse, assuming a dose linear increase in exposure from the 10 mg/kg study): > 10 µM
- selectivity, activity against mGlu2 (mGlu2): inactive
- Ki for binding relative to potency in the functional assay (rat mGlu5 [11]; [3H]methoxyPEPy competition versus calcium mobilization IC50): approximately eight fold less
SMILES: Cc1nc2cc(-c3cc(F)cc(C#N)c3)ccc2s1 [Compound 18, 3-fluoro-5-(2-methylbenzo[d]thiazol-5-yl)benzonitrile]
- progressive ratio responding for OSS stimuli (C57Bl/6J mice [3]; 3, 10, 30 mg/kg i.p.): dose dependently reduce
- progressive ratio responding for food reinforcer (C57Bl/6J mice [6]): no significant effects
- inhibition of marble burying (male CD-1 mice; 30 mg/kg ip): Significant inhibition
- block of radioligand binding (rat mGlu5 [11]; [3H]3-methoxy-5-(pyridin-2-ylethynyl)pyridine, at the highest concentration): almost completely block the binding of the radioligand

SMILES: Cc1nc(C#Cc2cccnc2)cs1 [MTEP, 3-[(2-methyl-1,3-thiazol-4-yl)ethynyl]pyridine, reference compound]
- progressive ratio responding for OSS stimuli (C57Bl/6J mice [3]; 1.5, 5, 15 mg/kg i.p.): dose-dependently reduced
- inhibition of marble burying (male CD-1 mice; 15 mg/kg ip, positive control): significant effect
